This is an account of results in ChEMBL document CHEMBL3085766, “Synthesis, ex vivo and in silico studies of 3-cyano-2-pyridone derivatives with vasorelaxant activity” (Eur J Med Chem, 2013).

Assay [1] has as its system Aorta. Briefly: Vasorelaxant activity in rat endothelium-denuded thoracic aortic ring assessed as inhibition of noradrenaline-induced contraction relative to control. Type of assay: functional. The procedure, abridged: (§1)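 Isometric tension of isolated rat thoracic aorta rings, endothelium intact or removed, recorded with a force transducer. After stabilization, rings were challenged with […] for 10 min and washed in fresh Krebs solution. This was done three times at 30-min intervals. Endothelial status was confirmed by […] relaxation in the last contraction. Rings were then contracted with NA and given quarter-log cumulative concentrations; EC50 derived.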

Assay [2] relates to Aorta. Briefly: Vasorelaxant activity in rat endothelium-intact thoracic aortic ring assessed as inhibition of noradrenaline-induced contraction relative to control. Type of assay: functional. The gist of the method:
as §1

In assay [3] the test system is Aorta. In words: Vasorelaxant activity in rat endothelium-intact thoracic aortic ring assessed as inhibition of noradrenaline-induced contraction. It is filed as functional, tissue-based. The procedure, abridged:
as §1

For assay [4], the system named is Aorta. In words: Vasorelaxant activity in rat endothelium-denuded thoracic aortic ring assessed as inhibition of noradrenaline-induced contraction. It is filed as functional, tissue-based. The gist of the method: as §1

Structures are written as SMILES.

`CCOC(=O)c1c(C)[nH]c(=O)c(C#N)c1-c1ccncc1`: the Efficacy in assay [1] came out at 86.4%; in assay [2], 85.47%. In addition, the EC50 in assay [3] stood at 270 µM; in assay [4], 178 µM. In assay [4], the inhibition result was “Dose-dependent effect”.
For the molecule `C[N+](C)(C)CCOC(N)=O.[Cl-]` [CARBACHOL], the Efficacy in assay [2] is given as 74.06%. In addition, in assay [3], the EC50 amounted to 0.3 µM.
Turning to `CCOC(=O)c1c(C)[nH]c(=O)c(C#N)c1-c1ccco1`, the Efficacy in assay [1] came out at 93%; in assay [2], 100%. Besides, the 50% effective concentration (EC50) is 22 µM in assay [3] and 31 µM in assay [4]. Moreover, the inhibition entry in assay [4] is “Dose-dependent effect”.
As for `CCOC(=O)c1c(C)[nH]c(=O)c(C#N)c1-c1cccc(Cl)c1`, the figures for the Efficacy in assay [1] and in assay [2] were 99% and 97%, respectively. Also, the figures for the 50% effective concentration (EC50) in assay [3] and in assay [4] were 85 µM and 62 µM, respectively. In addition, the inhibition entry in assay [4] is “Dose-dependent effect”.
For the molecule `CCOC(=O)c1c(C)[nH]c(=O)c(C#N)c1-c1cccs1`, the Efficacy is 99% in assay [1] and 100% in assay [2]. Also, the 50% effective concentration (EC50) in assay [3] turned out to be 5 µM; in assay [4] it was 12 µM. In addition, the inhibition entry in assay [4] is “Dose-dependent effect”.
The like results for `CCOC(=O)c1c(C)[nH]c(=O)c(C#N)c1-c1ccc([N+](=O)[O-])cc1` were, in that order, 95%, 98%, 7 µM, 8.2 µM and “Dose-dependent effect”.
The like results for `CCOC(=O)c1c(C)[nH]c(=O)c(C#N)c1-c1ccc([N+](=O)[O-])cc1[N+](=O)[O-]` were, in that order, 99%, 97%, 4.4 µM, 3.6 µM and “Dose-dependent effect”.
For the molecule `COC(=O)C1=C(C)NC(C)=C(C(=O)OC)C1c1ccccc1[N+](=O)[O-]` [NIFEDIPINE], the Efficacy in assay [1] amounted to 97%. Besides, the EC50 in assay [4] amounted to 0.03 µM.

In general, EC50 refers to the concentration at which the effect is half-maximal.
